Key:
[1] = tested on: Mycobacterium tuberculosis; test: Antitubercular activity against Mycobacterium tuberculosis H37Rv after 5 days; type: functional, organism-based; conditions: 120 h
[2] = Cytotoxicity against human HEK293 cells assessed as reduction in cell viability after 48 hrs by Alamar blue assay; type: cell-based
Procedure, shortened: (§1)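 Alamar Blue viability read-out. Human liver (THLE-3) and kidney (HEK 293) cells incubated with compound for 48 h. Tested in dose-response to derive CC50.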

[3] = Cytotoxicity against human THLE3 cells assessed as reduction in cell viability after 48 hrs by Alamar blue assay; type: cell-based; procedure, shortened: as §1
[4] = target: T1, Tyrosine-protein phosphatase non-receptor type 1 (Homo sapiens, UniProt P18031); test: Inhibition of human PTPN1 expressed in Escherichia coli Rosetta 2 (DE3) using pNPP as substrate after 45 mins by spectrophotometric method
T1 sequence (P18031 whole entry): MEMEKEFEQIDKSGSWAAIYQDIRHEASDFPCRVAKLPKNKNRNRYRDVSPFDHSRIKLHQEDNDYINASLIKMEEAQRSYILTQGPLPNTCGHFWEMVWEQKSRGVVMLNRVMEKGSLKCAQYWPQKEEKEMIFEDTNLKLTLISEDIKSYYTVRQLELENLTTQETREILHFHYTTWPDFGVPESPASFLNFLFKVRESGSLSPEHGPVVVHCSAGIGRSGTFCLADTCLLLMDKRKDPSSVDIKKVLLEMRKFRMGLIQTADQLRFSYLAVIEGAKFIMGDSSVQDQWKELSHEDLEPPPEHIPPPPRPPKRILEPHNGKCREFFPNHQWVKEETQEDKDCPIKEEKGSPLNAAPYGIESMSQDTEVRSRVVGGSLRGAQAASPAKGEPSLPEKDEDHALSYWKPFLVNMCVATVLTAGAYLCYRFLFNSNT

[5] = tested on: Mycobacterium tuberculosis; test: Antitubercular activity against Mycobacterium tuberculosis H37Rv after 5 days at 200 uM relative to control; type: functional; conditions: 120 h
Procedure, shortened: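 M. tuberculosis grown in liquid culture with compound at a fixed 200 μM for 5 days. Growth inhibition expressed as percent of control.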

[6] = target: T2, Malate dehydrogenase, mitochondrial (Sus scrofa, UniProt P00346); test: Inhibition of refolded pig heart mitochondrial MDH preincubated with Escherichia coli GroEL/GroES for 45 mins using sodium mesoxalate as substrate followed by compound addition and measured after 20 to 30 mins by spectrometric analysis
T2 sequence (P00346 whole entry): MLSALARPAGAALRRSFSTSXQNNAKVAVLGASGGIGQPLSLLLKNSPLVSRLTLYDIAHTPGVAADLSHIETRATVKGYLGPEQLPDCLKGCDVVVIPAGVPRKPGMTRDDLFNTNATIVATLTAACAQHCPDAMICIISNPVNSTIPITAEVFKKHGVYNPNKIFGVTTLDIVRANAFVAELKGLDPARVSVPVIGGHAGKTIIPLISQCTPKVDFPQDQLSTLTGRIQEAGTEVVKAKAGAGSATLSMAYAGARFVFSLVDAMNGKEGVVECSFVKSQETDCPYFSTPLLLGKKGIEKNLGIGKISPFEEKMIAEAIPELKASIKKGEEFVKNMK

[7] = target: T3, Tyrosine-protein phosphatase non-receptor type 5 (Homo sapiens, UniProt P54829); test: Inhibition of human PTPN5 expressed in Escherichia coli Rosetta 2 (DE3) using pNPP as substrate after 45 mins by spectrophotometric method
T3 sequence (P54829 whole entry): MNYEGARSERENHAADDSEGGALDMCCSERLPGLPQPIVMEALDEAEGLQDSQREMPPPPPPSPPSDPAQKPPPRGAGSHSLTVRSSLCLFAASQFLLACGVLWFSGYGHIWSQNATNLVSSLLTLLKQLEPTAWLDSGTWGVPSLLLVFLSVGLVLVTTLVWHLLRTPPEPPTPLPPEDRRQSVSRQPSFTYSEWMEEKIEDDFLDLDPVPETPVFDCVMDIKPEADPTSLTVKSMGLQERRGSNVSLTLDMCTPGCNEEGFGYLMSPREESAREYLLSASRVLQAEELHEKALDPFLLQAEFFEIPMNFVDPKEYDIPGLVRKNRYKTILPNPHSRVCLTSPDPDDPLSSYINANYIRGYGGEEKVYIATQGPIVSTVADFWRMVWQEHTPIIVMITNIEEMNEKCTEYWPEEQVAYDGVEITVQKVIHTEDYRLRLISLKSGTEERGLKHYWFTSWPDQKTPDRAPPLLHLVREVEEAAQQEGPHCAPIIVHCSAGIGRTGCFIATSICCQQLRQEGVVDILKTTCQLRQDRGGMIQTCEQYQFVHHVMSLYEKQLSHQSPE

[8] = target: T4, Phosphotyrosine protein phosphatase (Mycobacterium tuberculosis, UniProt A0A045ISB3); test: Inhibition of Mycobacterium tuberculosis His-tagged PtpB expressed in Escherichia coli Rosetta 2 (DE3) using pNPP as substrate after 30 mins by spectrophotometric method
T4 sequence (A0A045ISB3 whole entry): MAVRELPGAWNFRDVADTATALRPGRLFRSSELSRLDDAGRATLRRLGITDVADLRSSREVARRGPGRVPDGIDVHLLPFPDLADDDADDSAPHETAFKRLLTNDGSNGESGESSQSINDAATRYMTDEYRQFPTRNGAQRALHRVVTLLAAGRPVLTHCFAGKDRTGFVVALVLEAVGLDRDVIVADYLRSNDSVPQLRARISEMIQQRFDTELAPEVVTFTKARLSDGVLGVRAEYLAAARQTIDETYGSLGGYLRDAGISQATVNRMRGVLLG

[9] = target: T5, Tyrosine-protein phosphatase non-receptor type 2 (Homo sapiens, UniProt P17706); test: Inhibition of human PTPN2 expressed in Escherichia coli Rosetta 2 (DE3) using pNPP as substrate after 45 mins by spectrophotometric method
T5 sequence (P17706 whole entry): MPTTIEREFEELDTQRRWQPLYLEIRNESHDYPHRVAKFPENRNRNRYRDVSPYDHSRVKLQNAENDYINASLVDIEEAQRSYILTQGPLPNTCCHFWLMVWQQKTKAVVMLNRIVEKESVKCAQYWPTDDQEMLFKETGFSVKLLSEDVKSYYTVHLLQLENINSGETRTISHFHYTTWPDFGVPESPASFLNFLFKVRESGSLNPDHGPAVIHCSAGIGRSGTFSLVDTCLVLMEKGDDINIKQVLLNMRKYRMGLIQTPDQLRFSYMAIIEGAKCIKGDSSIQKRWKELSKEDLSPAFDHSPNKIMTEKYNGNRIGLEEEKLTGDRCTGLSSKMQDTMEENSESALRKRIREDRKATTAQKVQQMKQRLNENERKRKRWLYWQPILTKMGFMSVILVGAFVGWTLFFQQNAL

HSP60/HSP10 = HSP60/HSP10 (Homo sapiens, UniProt P10809); test: Inhibition of human HSP60 expressed in Escherichia coli Rosetta 2(DE3)/human HSP10 expressed in Escherichia coli Rosetta 2(DE3) pLysS cells assessed as reduction in HSP60/HSP10-mediated denatured pig heart mitochondrial MDH refolding by measuring MDH enzyme activity using sodium mesoxalate as substrate after 40 to 60 mins by spectrometric analysis
[10] = Inhibition of refolded rhodanese (unknown origin) preincubated with Escherichia coli GroEL/GroES for 60 mins by measuring rhodanese enzyme activity followed by compound addition by Fe(SCN)3 dye based spectrometric analysis; parameters: species or system Homo sapiens

HSP60/HSP10, sequence (P10809 whole entry): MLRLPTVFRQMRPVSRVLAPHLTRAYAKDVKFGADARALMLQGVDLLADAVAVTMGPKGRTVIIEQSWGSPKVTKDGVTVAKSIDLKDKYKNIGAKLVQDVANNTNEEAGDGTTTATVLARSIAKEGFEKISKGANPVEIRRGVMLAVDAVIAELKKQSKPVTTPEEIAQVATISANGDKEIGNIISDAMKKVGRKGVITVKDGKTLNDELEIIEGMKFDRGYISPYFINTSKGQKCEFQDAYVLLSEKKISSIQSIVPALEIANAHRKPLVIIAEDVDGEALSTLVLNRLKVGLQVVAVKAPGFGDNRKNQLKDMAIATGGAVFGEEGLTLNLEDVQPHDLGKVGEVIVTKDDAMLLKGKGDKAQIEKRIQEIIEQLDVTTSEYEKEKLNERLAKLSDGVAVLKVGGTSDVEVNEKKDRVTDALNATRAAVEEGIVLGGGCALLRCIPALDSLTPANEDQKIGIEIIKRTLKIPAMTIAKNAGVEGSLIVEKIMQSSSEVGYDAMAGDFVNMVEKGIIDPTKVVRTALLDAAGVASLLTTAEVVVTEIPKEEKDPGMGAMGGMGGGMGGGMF
HSP60/HSP10, sequence (P61604 whole entry, further chain): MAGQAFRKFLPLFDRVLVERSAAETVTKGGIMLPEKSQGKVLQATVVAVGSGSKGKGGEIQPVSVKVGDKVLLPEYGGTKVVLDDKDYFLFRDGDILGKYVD

Compound | EC50 [1] [µM] | CC50 at 48 h [2] [µM] | CC50 at 48 h [3] [µM] | IC50 [4] [µM] | inhibition at 200 µM [5] [%] | IC50 [6] [µM] | IC50 [7] [µM] | IC50 [8] [µM] | IC50 [9] [µM] | IC50 (HSP60/HSP10) [µM] | IC50 [10] [µM]
COc1ccc(S(=O)(=O)Nc2ccc3oc(-c4ccccc4)nc3c2)cc1 | 167 | 91 | 53 | 46 | 75 | > 63 | 37 | 73 | 50 | > 100 | > 100
N#Cc1ccccc1S(=O)(=O)Nc1ccc(-c2nc3cc(NS(=O)(=O)c4ccccc4C#N)ccc3o2)cc1 | 113 |  |  | 56 | 85 |  | 47 | 18 | 69 |  | 
CS(=O)(=O)Nc1ccc(-c2nc3cc(NS(C)(=O)=O)ccc3o2)cc1 | > 200 |  |  | > 100 | 62 |  | > 100 | > 100 | > 100 |  | 
O=S(=O)(Nc1ccc2oc(-c3ccccc3)nc2c1)c1cccc(F)c1 | > 200 | 68 | 41 | 71 | 56 | > 63 | 42 | 93 | > 100 | > 100 | > 100
COc1cccc(S(=O)(=O)Nc2ccc(-c3nc4ccccc4o3)cc2)c1 | 156 | > 100 | 84 | 51 | 74 | > 63 | 48 | 67 | 67 | 80 | > 100
O=S(=O)(Nc1ccc(-c2nc3cc(NS(=O)(=O)c4cccc(F)c4)ccc3o2)cc1)c1cccc(F)c1 | > 200 |  |  | 36 | 48 |  | 31 | 13 | 32 |  | 
N#Cc1cccc(S(=O)(=O)Nc2ccc(-c3nc4cc(NS(=O)(=O)c5cccc(C#N)c5)ccc4o3)cc2)c1 | > 200 |  |  | 37 | 65 |  | 44 | 33 | 48 |  | 
CS(=O)(=O)Nc1ccc2oc(-c3ccc(NS(=O)(=O)c4ccc(Cl)s4)cc3)nc2c1 | 104 |  |  | 73 | 85 |  | > 100 | 46 | > 100 |  | 
O=S(=O)(Nc1ccc(-c2nc3cc(NS(=O)(=O)c4ccccc4Br)ccc3o2)cc1)c1ccccc1Br | > 200 |  |  | 24 | 50 |  | 31 | 20 | 28 |  | 
O=S(=O)(Nc1ccc(-c2nc3cc(NS(=O)(=O)c4cccc5nonc45)ccc3o2)cc1)c1cccc2nonc12 | > 200 |  |  | 34 | 76 |  | 40 | 8.8 | 58 |  | 
Nc1ccc(S(=O)(=O)Nc2ccc(-c3nc4cc(NS(=O)(=O)c5ccc(N)cc5)ccc4o3)cc2)cc1 | > 200 |  |  | 27 | 51 |  | 41 | 16 | 32 |  | 
O=S(=O)(Nc1ccc2oc(-c3ccccc3)nc2c1)c1ccccc1O |  | 33 | 32 | 76 | 18 | > 63 | 68 | 98 | > 100 | 85 | > 100
O=S(=O)(Nc1ccc2oc(-c3ccccc3)nc2c1)c1ccc(F)c(C(F)(F)F)c1 |  | > 100 | 55 | 76 | 23 | > 63 | 26 | 46 | 39 | 69 | > 100
Nc1ccccc1S(=O)(=O)Nc1ccc(-c2nc3cc(NS(=O)(=O)c4ccccc4N)ccc3o2)cc1 | > 200 |  |  | 34 | 58 |  | 51 | 17 | 25 |  | 

From ChEMBL document CHEMBL4387722
